Assay results from ChEMBL document CHEMBL1158116, “Prenylated flavonoids from the root bark of Berchemia discolor, a Tanzanian medicinal plant” (2006).
Values after ≈ are worked out from the molar mass of the structure shown. Active and inactive are the calls of the source. The calls are words filed in the database; no cut-off is given here.

Assays:
LNCaP [1] = assay: Cytotoxicity against human LNCAP cells; type: functional; conditions: read-out: ED50 (the source's name)
Outline: (§1)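 Panel of three human cancer lines (Lu1, LNCaP, MCF-7). Cytotoxicity expressed as ED50 in µg/mL.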

MCF7 [2] = assay: Cytotoxicity against human MCF7 cells; type: functional; conditions: read-out: ED50 (the source's name); outline: as §1
Lu1 [3] = assay: Cytotoxicity against human Lu1 cells; type: functional; conditions: read-out: ED50 (the source's name); outline: as §1
LNCaP [4] = assay: Inhibition of human LNCAP cells propagated in hollow fibers via intraperitoneal site of immunodeficient NCr nu/nu mouse at 10 to 40 mg/kg, ip once daily after 7 days of implantation relative to control; type: functional; conditions: dose mg/kg 10-40
Outline: (§2)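 In vivo hollow fiber model in immunodeficient mice. Fibers loaded with Lu1, LNCaP or MCF-7 cells were implanted subcutaneously or intraperitoneally. Vehicle or drug was given ip once daily at 10, 20 or 40 mg/kg on days 3-6 after implantation. Mice were sacrificed on day 7, and fibers were retrieved and analysed for growth inhibition versus vehicle.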

Lu1 [5] = assay: Inhibition of human Lu1 cells propagated in hollow fibers via subcutaneous site of immunodeficient NCr nu/nu mouse at 10 to 40 mg/kg, ip once daily after 7 days of implantation; type: functional, organism-based; outline: as §2
MCF7 [6] = assay: Inhibition of human MCF7 cells propagated in hollow fibers via subcutaneous site of immunodeficient NCr nu/nu mouse at 10 to 40 mg/kg, ip once daily after 7 days of implantation; type: functional, organism-based; outline: as §2

| SMILES | EC50 (LNCaP [1]) | EC50 (MCF7 [2]) | EC50 (Lu1 [3]) | inhibition (INH) (LNCaP [4]) | Activity (Lu1 [5]) | Activity (MCF7 [6]) |
| --- | --- | --- | --- | --- | --- | --- |
| COc1ccc([C@]2(O)COc3c(ccc4c3C=CC(C)(C)O4)C2)c(O)c1 | > 5 µg/mL | > 5 µg/mL | > 5 µg/mL | – | – | – |
| CC1(C)C=Cc2c(c(O)cc3c2OC[C@@H]2c4cc5c(cc4O[C@H]32)OCO5)O1 | > 5 µg/mL | > 5 µg/mL | > 5 µg/mL | – | – | – |
| CC1(C)C=Cc2c(cc(O)c3c2OCC(c2cc4c(cc2O)OCO4)C3=O)O1 (racemic) [DISCOLORANONE A] | > 5 µg/mL | > 5 µg/mL | > 5 µg/mL | – | – | – |
| CC1(C)C=Cc2c(cc3c(c2O)C(=O)[C@@H](c2cc4c(cc2O)OCO4)CO3)O1 [(3S)-ISODISCOLORANONE A] | > 5 µg/mL | > 5 µg/mL | > 5 µg/mL | – | – | – |
| COc1ccc([C@H]2COc3cc4c(c(O)c3C2=O)C=CC(C)(CCC=C(C)C)O4)c(O)c1O (stereo partly drawn) [(3S)-ISODISCOLORANONE B] | > 5 µg/mL | > 5 µg/mL | > 5 µg/mL | – | – | – |
| C=C(CO)[C@H]1Cc2c(ccc3c2O[C@@H]2COc4cc(OC)c(OC)cc4[C@@H]2C3=O)O1 [AMORPHIGENIN] | 7.9 µg/mL (≈ 19.2 µM) | > 20 µg/mL | 4.8 µg/mL (≈ 11.7 µM) | – | – | – |
| C=C(CO)[C@H]1Cc2c(ccc3c2O[C@@H]2COc4cc(OC)c(OC)cc4[C@]2(O)C3=O)O1 [DABINOL] | 5.4 µg/mL (≈ 12.7 µM) | 13.1 µg/mL (≈ 30.7 µM) | 3.1 µg/mL (≈ 7.27 µM) | – | – | – |
| COc1ccc([C@H]2COc3c4c(cc(O)c3C2=O)OC(C)(CCC=C(C)C)C=C4)c(O)c1O (stereo not given in full) [DISCOLORANONE] | 6.4 µg/mL (≈ 14.1 µM) | 3.6 µg/mL (≈ 7.96 µM) | 9.6 µg/mL (≈ 21.2 µM) | – | – | – |
| COc1ccc(C2COc3c(ccc4c3C=CC(C)(CCC=C(C)C)O4)C2)c(O)c1 (stereo not given) [HEMINITIDULAN] | > 5 µg/mL | > 5 µg/mL | > 5 µg/mL | – | – | – |
| CC1(C)C=Cc2c(ccc3c2OCC2c4cc5c(cc4OC32)OCO5)O1 (stereo not given) [LEIOCARPIN] | > 5 µg/mL | > 5 µg/mL | > 5 µg/mL | – | – | – |
| CC1(C)C=Cc2c(c(O)cc3c2OCC(c2cc4c(cc2O)OCO4)C3)O1 (stereo not given) [LEIOCINOL] | > 5 µg/mL | > 5 µg/mL | > 5 µg/mL | – | – | – |
| CC1(C)C=Cc2c(ccc3c2OCC(c2cc4c(cc2O)OCO4)C3)O1 (stereo not given) [LEIOCIN] | > 5 µg/mL | > 5 µg/mL | > 5 µg/mL | – | – | – |
| CC(C)=CCCC1(C)C=Cc2c(ccc3c2OCC(c2cc4c(cc2O)OCO4)C3)O1 (stereo not given) [NITIDULAN] | > 5 µg/mL | > 5 µg/mL | > 5 µg/mL | – | – | – |
| COc1ccc([C@H]2COc3c(ccc4c3C=CC(C)(CCC=C(C)C)O4)C2)c(O)c1O (stereo not given in full) [NITIDULIN] | 4.1 µg/mL (≈ 9.7 µM) | 3.5 µg/mL (≈ 8.28 µM) | 4.2 µg/mL (≈ 9.94 µM) | 49% | inactive | inactive |
